The target in data set [1] is Fibroblast growth factor 2 (Homo sapiens, UniProt P09038). Description: Binding affinity for FGF2 by BIAcore solution affinity assay. In short, it runs like this: (§1)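 Surface plasmon resonance solution affinity assay: growth factor preequilibrated with ligand in solution, then injected; specific binding after background subtraction converted to free protein concentration under mass-transport conditions. Kd derived assuming 1:1 stoichiometry; duplicates averaged where measured.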
Fibroblast growth factor 2, sequence (P09038 143-288 limits assumed): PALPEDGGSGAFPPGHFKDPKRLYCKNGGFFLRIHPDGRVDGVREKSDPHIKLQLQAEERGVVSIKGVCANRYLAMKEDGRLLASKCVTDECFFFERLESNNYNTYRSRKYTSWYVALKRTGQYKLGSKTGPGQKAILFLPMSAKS
In general terms: SPR reads the build-up and loss of mass on a sensor chip optically.

The target of data set [2] is T1, Vascular endothelial growth factor A, long form (Homo sapiens, UniProt P15692).
T1 sequence (P15692 whole entry): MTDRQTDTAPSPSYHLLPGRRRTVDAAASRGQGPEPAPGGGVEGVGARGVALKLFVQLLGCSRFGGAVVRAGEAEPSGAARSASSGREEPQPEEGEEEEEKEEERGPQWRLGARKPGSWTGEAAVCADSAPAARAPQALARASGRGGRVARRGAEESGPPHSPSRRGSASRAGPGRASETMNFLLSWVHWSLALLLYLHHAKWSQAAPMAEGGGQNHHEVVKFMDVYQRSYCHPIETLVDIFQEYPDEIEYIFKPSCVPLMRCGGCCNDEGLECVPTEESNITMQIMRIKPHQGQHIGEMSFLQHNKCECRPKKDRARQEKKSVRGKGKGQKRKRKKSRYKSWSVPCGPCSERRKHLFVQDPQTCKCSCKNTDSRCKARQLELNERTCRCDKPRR
Description: Binding affinity for VEGF by BIAcore solution affinity assay. In short, it runs like this: as §1

Data set [3] concerns the target Fibroblast growth factor 1 (Homo sapiens, UniProt P05230). Put plainly: Binding affinity for FGF1 by BIAcore solution affinity assay. In short, it runs like this: as §1
In data set [4] the target is T2, Heparanase (Homo sapiens, UniProt Q9Y251).
T2 sequence (Q9Y251 whole entry): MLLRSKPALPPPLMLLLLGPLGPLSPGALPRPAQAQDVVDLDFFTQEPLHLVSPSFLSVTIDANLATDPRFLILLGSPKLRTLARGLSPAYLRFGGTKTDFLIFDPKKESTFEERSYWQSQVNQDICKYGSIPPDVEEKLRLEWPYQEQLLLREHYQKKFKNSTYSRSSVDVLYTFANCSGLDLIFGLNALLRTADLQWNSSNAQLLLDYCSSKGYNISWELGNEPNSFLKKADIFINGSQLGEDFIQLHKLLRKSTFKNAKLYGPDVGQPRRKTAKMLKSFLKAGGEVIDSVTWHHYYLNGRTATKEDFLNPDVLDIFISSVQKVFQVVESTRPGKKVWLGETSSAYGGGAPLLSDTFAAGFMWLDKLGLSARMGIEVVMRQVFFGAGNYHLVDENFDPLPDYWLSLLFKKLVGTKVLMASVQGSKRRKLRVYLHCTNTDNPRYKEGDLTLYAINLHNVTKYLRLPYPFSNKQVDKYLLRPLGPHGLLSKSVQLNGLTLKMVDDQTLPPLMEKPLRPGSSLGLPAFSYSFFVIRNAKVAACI
Description: Inhibitory activity against human platelet heparanase by Microcon ultrafiltration assay. An outline of the steps: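 Platelet-derived heparanase (100 ng) in 40 mM acetate pH 5.0, 0.1 mg/mL BSA with inhibitor, preequilibrated 10 min at 22 °C. Started with 5 μM [3H]HS, 4 h at 22 °C. Cleaved fragments separated by 10 kDa ultrafiltration and counted; activity = 4 h minus time-0 filtrate, compared with inhibitor-free control. IC50.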

Data set [5] has as its system Human alphaherpesvirus 1. Description: Inhibition of cell to cell spread of HSV1. In kind it is functional, organism-based, Human herpesvirus 1 strain KOS. Particulars: Human alphaherpesvirus 1, KOS321. In short, it runs like this: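 African green monkey kidney monolayers infected with HSV-1 KOS321, then 5-fold compound dilutions (0.032–20 μM) in serum-free overlay for 3 days at 37 °C. Area of 20 plaques measured from images, expressed relative to mock-treated cells. IC50 derived.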

For data set [6], the system named is Human alphaherpesvirus 1. Put plainly: Inhibition of HSV1 infection. Format: functional, organism-based, Human herpesvirus 1 strain KOS. Particulars: Human alphaherpesvirus 1, KOS321.
The subject of data set [7] is Rattus norvegicus. Description: Plasma concentration in male Sprague-Dawley rat administered with 2.5 mg/kg, iv. The arrangement: dose 2.5 mg/kg, route intravenous. The following applies: in vivo. Format: ADME, organism-based. In short, it runs like this: (§2)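 Plasma sampled predose to 48 h, counted in triplicate by liquid scintillation, no decay correction; <3× background excluded. Apparent parameters from notionally linear log-concentration phase; mean ± SD, n = 4.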

Data set [8] in a line: Area under curve (0-12h) male Sprague-Dawley rat administered with 2.5 mg/kg, iv. The following applies: in vivo. The arrangement: time < 12 hr, dose 2.5 mg/kg, route intravenous. Format: ADME, organism-based. In short, it runs like this: as §2
Data set [9] is described as follows: Half life in male Sprague-Dawley rat administered with 2.5 mg/kg, iv. In kind it is ADME, organism-based. The arrangement: dose 2.5 mg/kg, route intravenous. The following applies: in vivo. In short, it runs like this: as §2
A short description of data set [10]: Volume of distribution in male Sprague-Dawley rat administered with 2.5 mg/kg, iv. In kind it is ADME, organism-based. Particulars: in vivo, read-out: Vdss. The arrangement: dose 2.5 mg/kg, route intravenous. An outline of the steps:
as §2

Data set [11] can be described thus: Clearance in male Sprague-Dawley rat administered with 2.5 mg/kg, iv. Format: ADME, organism-based. More on the design: dose 2.5 mg/kg, route intravenous. Particulars: in vivo. In short, it runs like this:
as §2

Each structure is given as a SMILES string.

A word on the Kd: it is a measure of binding affinity in units of concentration. Broadly, the IC50 is the concentration at which inhibition is half-maximal. A higher IC50 goes with a need for much substance. A word on the AUC(0-t): it is exposure summed from dosing to a finite time, without extrapolation to infinity. The term half-life denotes the time in which the quantity being followed falls by half. A word on the clearance: it is the volume of plasma or blood freed of the substance per unit of time. Read a low clearance as a low capacity for elimination.

Fibroblast growth factor 1, sequence (P05230 whole entry): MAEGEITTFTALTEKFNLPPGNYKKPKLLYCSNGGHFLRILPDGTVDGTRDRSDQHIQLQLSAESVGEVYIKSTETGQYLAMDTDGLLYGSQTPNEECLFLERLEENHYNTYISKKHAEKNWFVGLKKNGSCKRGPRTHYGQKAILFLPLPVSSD

With `O=C(CCCC[C@@H]1SC[C@@H]2NC(=O)N[C@@H]21)NCCCCCC(=O)N[C@H]1O[C@H](CO)[C@@H](O)[C@H](O)[C@@H]1O[C@H]1O[C@H](CO)[C@@H](O)[C@H](O[C@H]2O[C@H](CO)[C@@H](O)[C@H](O[C@H]3O[C@H](CO)[C@@H](O)[C@H](O[C@H]4O[C@H](CO)[C@@H](O)[C@H](O)[C@@H]4O)[C@@H]3O)[C@@H]2O)[C@@H]1O`, the Kd came out at 84 nM in [1], 7.2 nM in data set [2] and 0.39 nM in data set [3]. Besides, the half-maximal inhibitory concentration (IC50) in data set [4] came out at 1850 nM; in data set [5], 3000 nM; in data set [6], 2000 nM. For the same compound, the Cp in data set [7] is 14000 ng/mL. The AUC(0-t) at 12 h in data set [8] was found to be 6500 ng·h/mL. The same compound gave a half-life in [9] of 47.4 min. The Vd in data set [10] came out at 0.0551 L. Further, the clearance in [11] is 6.33 mL/min/kg.

On to `CCCCCCCCO[C@H]1O[C@H](CO)[C@@H](O)[C@H](O)[C@@H]1O[C@H]1O[C@H](CO)[C@@H](O)[C@H](O[C@H]2O[C@H](CO)[C@@H](O)[C@H](O[C@H]3O[C@H](CO)[C@@H](O)[C@H](O[C@H]4O[C@H](CO)[C@@H](O)[C@H](O)[C@@H]4O)[C@@H]3O)[C@@H]2O)[C@@H]1O`, for which the equilibrium dissociation constant (Kd) in data set [1] turned out to be 68 nM; in data set [2] it was 1.7 nM; in [3] it was 0.144 nM. Moreover, the half-inhibitory concentration (IC50) was determined as 1640 nM in data set [4], 400 nM in data set [5] and 1000 nM in data set [6]. The same compound had a Cp in data set [7] of 35600 ng/mL. Besides, in data set [8], the exposure AUC(0-t) at 12 h is 29700 ng·h/mL. The compound further had a half-life in data set [9] of 66 min. Further, in [10], the Vd amounted to 0.0229 L. Besides, in [11], the clearance was 1.39 mL/min/kg.

Turning to `OC[C@H]1O[C@H](O[C@@H]2[C@H](O)[C@@H](O[C@@H]3[C@H](O)[C@@H](O[C@@H]4[C@H](O)[C@@H](O[C@@H]5[C@@H](OCc6ccccc6)O[C@H](CO)[C@@H](O)[C@@H]5O)O[C@H](CO)[C@H]4O)O[C@H](CO)[C@H]3O)O[C@H](CO)[C@H]2O)[C@@H](O)[C@@H](O)[C@@H]1O`, the results for the Kd in data set [1], in data set [2] and in data set [3] were 86 nM, 1.7 nM and 0.12 nM, respectively. The IC50 in [4] came out at 1830 nM; in [5], 1000 nM; in data set [6], 2000 nM. This compound came in with a Cp in data set [7] of 20500 ng/mL. Besides, the area under the curve AUC(0-t) at 12 h in [8] came out at 12600 ng·h/mL. In data set [9], the half-life was 49.8 min. Moreover, the Vd in [10] is 0.0384 L. In addition, in data set [11], the clearance was 3.32 mL/min/kg.

For `O=C(COc1ccccc1)N[C@H]1O[C@H](CO)[C@@H](O)[C@H](O)[C@@H]1O[C@H]1O[C@H](CO)[C@@H](O)[C@H](O[C@H]2O[C@H](CO)[C@@H](O)[C@H](O[C@H]3O[C@H](CO)[C@@H](O)[C@H](O[C@H]4O[C@H](CO)[C@@H](O)[C@H](O)[C@@H]4O)[C@@H]3O)[C@@H]2O)[C@@H]1O`, the Kd amounted to 112 nM in data set [1], 7.1 nM in [2] and 0.66 nM in [3]. Also, the figures for the 50% inhibitory concentration (IC50) in data set [4], in data set [5] and in [6] were 2020 nM, 5000 nM and 7000 nM, respectively.

(Values after ChEMBL document CHEMBL1140436, “Synthesis, biological activity, and preliminary pharmacokinetic evaluation of analogues of a phosphosulfomannan angiogenesis inhibitor (PI-88)” (J Med Chem, 2005).)
